This is an account of results in article PMC11480350 (Nature Communications, 2024).

Assay [1] deals with SCMC. Kind of assay: Strep pull-down of 14-3-3 paralogs. It counts as binding, mouse. Particulars: Strep-Tactin pull-down, purified SCMC and 14-3-3 paralogs, SDS-PAGE. The procedure, abridged:
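SCMC was expressed in Sf9 cells for 60 h at 27 °C: His-MATER 1–1059, Strep-TLE6 48–581, Strep-FLOPED 1–164, Strep-FILIA 1–124 or 1–256. It was purified by Ni-NTA, anion exchange and Superose 6. GST-14-3-3 paralogs came from E. coli, were 3C-cleaved, and went through anion exchange and Superdex 200. Proteins were mixed with SCMC or buffer control and captured on Strep-Tactin at 4 °C. Washes contained 0.5% NP-40 and elution used 50 mM biotin. Read-out was SDS-PAGE/immunoblot.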

Assay [2] deals with Mouse zygotes. Kind of assay: Early embryonic development of zygotes with PKA inhibitor. The conditions noted are these: H89 20 μM, commencing from 72 h pHCGi. It counts as cell-based.
In assay [3] the test system is mouse 14-3-3γ. In words: 14-3-3γ degradation, immunoblotting in HEK-293F cells. The format is cell-based. In general terms: In western blotting, separated proteins are transferred to a membrane and probed.
Assay [4] has as its target T1, 14-3-3γ (Mus musculus, UniProt P61982).
T1 sequence (P61982 1-247): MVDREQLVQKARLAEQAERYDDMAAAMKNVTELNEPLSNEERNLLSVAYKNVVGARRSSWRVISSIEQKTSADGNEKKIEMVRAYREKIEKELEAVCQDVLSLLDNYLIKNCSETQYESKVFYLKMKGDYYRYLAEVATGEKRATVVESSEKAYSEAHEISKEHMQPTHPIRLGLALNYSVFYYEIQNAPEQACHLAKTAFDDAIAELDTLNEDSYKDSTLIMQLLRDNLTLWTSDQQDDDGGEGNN
In words: Isothermal titration calorimetry. The format is binding. The conditions noted are these: ITC, 25 °C, pH 7.5, 3 independent experiments. The procedure, abridged:
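Mouse 14-3-3γ was expressed in E. coli as a GST fusion and purified on glutathione resin. The tag was cut with 3C protease, then the protein was polished by anion exchange and Superdex 200. TLE6 phosphopeptides were titrated into 14-3-3γ (e.g., 1.3 mM peptide into 50 μM protein). Data were corrected for dilution heat and curve-fitted for Kd. Three independent titrations, mean ± S.D.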

Assay [5] addresses 14-3-3γ (UniProt P61982). Kind of assay: anti-Flag. The conditions noted are these: reference: wild-type TLE6.
Assay [6] has as its target His-tagged 14-3-3γ (mouse) (UniProt P61982). Kind of assay: ITC.

Where a SMILES comes first, the peptide text is derived from it. Where no end group is shown, it is not given here. [ ]: non-standard residue; d: D form. The star is where a group is joined. pS = N[C@@H](COP(=O)(O)O)C(=O)O; Cbz = O=C(OCc1ccccc1)*

As to “14-3-3γ: mouse 14-3-3 paralog γ (1–247 aa)”, in assay [1], the “binding to the SCMC” value was “most potent binding partner”. With `O=S(=O)(NCCNC/C=C/c1ccc(Br)cc1)c1cccc2cnccc12` [H89], in assay [2], the “progression of early embryonic development” value is listed as “markedly retarded”. Regarding `CC(C)C[C@@H](C=O)NC(=O)[C@H](CC(C)C)NC(=O)[C@H](CC(C)C)NC(=O)OCc1ccccc1` [MG132] (Cbz-Leu-Leu-Leu-aldehyde), in assay [3] (MG132 20 μM with cycloheximide 100 μg/ml), the “decrease in the protein level of 14-3-3γ” value is recorded as “effectively rescued”.

For `C[C@@H]1C[C@@H]([C@H](O)CC2CC(=O)NC(=O)C2)C(=O)[C@@H](C)C1` [cycloheximide], in assay [3] (cycloheximide 100 μg/ml), the “level of exogenous mouse 14-3-3γ” value is “gradually degraded”. With “TLE6 (133–144): wild-type TLE6 peptide, residues 133–144 (TRRRFLSESDEL)”, the “binding to 14-3-3γ (in words)” value in assay [4] is on record as “cannot bind to 14-3-3γ”. The same measure, in the same setting: the entry for “TLE6 (203–214): wild-type TLE6 peptide, residues 203–214 (QPRHRNSLSDSA)” is “cannot bind to 14-3-3γ”. The same measure, in the same setting: the same measure for “TLE6 (217–228) pS223: phosphopeptide of TLE6 residues 217–228 carrying phosphorylated Ser223 (FLIKSP[pS]ALLDY)”: “cannot bind to 14-3-3γ”. With TLE6 (from UniProt Q9WVB3) S139A, the “binding against the reference” value in assay [5] (sites S139) was “weaker”. TLE6 (from UniProt Q9WVB3) S209A: the “binding against the reference” value in assay [5] (sites S209) was “weaker”. The term Kd denotes the constant that tells how readily two partners part at equilibrium. In assay [6], QPRHRN[pS]LSDSA [TLE6 (203–214) pS209 phosphopeptide] gave a Kd of 315 µM. On the same count and under the same terms, the same measure for TRRRFL[pS]ESDEL [TLE6 (133–144) pS139 phosphopeptide]: 55.8 µM.
